Test results published in ChEMBL document CHEMBL3870332, “Development of pharmacophore models for small molecules targeting RNA: Application to the RNA repeat expansion in myotonic dystrophy type 1” (Bioorg Med Chem Lett, 2016).
Active and inactive are the calls of the source. No cut-off for these calls is given here.

Tests used:
[1] = Binding affinity to biotinylated-r(CUG)12 RNA (unknown origin) assessed as disruption of r(CUG)12/His6-tagged MBNL1 complex at 50 uM incubated for 15 mins by TR-FRET assay
Method in brief: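 TR-FRET disruption of a preformed r(CUG)12–MBNL1 complex, method as described previously; each compound screened at a single 50 µM concentration.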

[2] = system: C2C12; assay: Binding affinity to r(CUG)800 RNA (unknown origin) expressed in mouse C2C12 cells assessed as increase in nucleocytoplasmic transport of mRNA at 12.5 to 50 uM measured after 20 to 24 hrs by luciferase reporter gene assay; type: cell-based
Method in brief: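 Run in C2C12 cells expressing a luciferase-encoding mRNA carrying 800 CUG repeats in the 3′ UTR. Nucleocytoplasmic export is read as luciferase turnover of a pro-luminescent substrate. Compounds tested at 50, 25 and 12.5 µM.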

[3] = system: HeLa; assay: Binding affinity to r(CUG)960 RNA (unknown origin) expressed in human HeLa cells co-expressing cTNT mini-gene assessed as reduction in deregulated cTNT exon5 alternative splicing at 100 uM measured after 20 to 24 hrs by RT-PCR analysis; type: cell-based
[4] = Cytotoxicity against human HeLa cells expressing DM1 assessed as reduction in cell viability at 100 uM measured after 24 hrs by WST-1 assay; type: toxicity, cell-based
[5] = system: HeLa; assay: Binding affinity to r(CUG)960 RNA (unknown origin) expressed in human HeLa cells co-expressing cTNT mini-gene assessed as reduction in deregulated cTNT exon5 alternative splicing at 10 uM measured after 20 to 24 hrs by RT-PCR analysis; type: cell-based
[6] = system: HeLa; assay: Increase in DMPK transcript level in human HeLa cells co-expressing DM1/DMPK and cTNT mini-gene at 100 uM measured after 20 to 24 hrs by RT-qPCR method; type: functional, cell-based
[7] = system: C2C12; assay: Effect on luciferase expression in mouse C2C12 cells at 12.5 to 50 uM measured after 20 to 24 hrs by luminescence assay; type: functional, cell-based
Method in brief: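 Counterscreen in the same C2C12 luciferase line without CUG repeats, used to flag compounds that enhance luciferase translation non-specifically. Compounds tested at 50, 25 and 12.5 µM.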

[8] = Binding affinity to r(CUG)2 RNA (unknown origin) measured after 5 mins by fluorescence analysis
[9] = Binding affinity to r(GC)20 RNA (unknown origin) measured after 5 mins by fluorescence analysis
[10] = Binding affinity to tRNA (unknown origin) measured after 30 mins by fluorescence analysis
[11] = Binding affinity to AT hairpin DNA (unknown origin) measured after 30 mins by fluorescence analysis

For O=C(Nc1ccc2[nH]c(-c3ccc(F)cc3)nc2c1)c1ccncc1, the Activity [1] was greater than 20%, the Activity [2] was “Active” and the Activity [3] was “Active”. For the same molecule, the Activity [4] was “Non-Toxic”.
In the case of O=C(Nc1ccccn1)c1cccc(OCc2cscn2)c1, the Activity [1] is reported as greater than 20%, the Activity [2] is reported as “Active” and the Activity [3] is reported as “Active”. The Activity [5] was “Active”, the Activity [4] was “Non-Toxic” and the Activity [6] was “Active”.
With Cc1c(C(=O)Nc2ccccn2)sc2nc(-c3ccccc3)cn12 the Activity [1] was greater than 20%, the Activity [2] was “Active” and the Activity [7] was “Active”.
With O=C(Nc1ccc(-c2nc3ccccc3[nH]2)cc1)c1cccnc1 the Activity [1] was greater than 20%, the Activity [2] was “Active” and the Activity [7] was “Active”.
In the case of O=C(Nc1ccc2c(c1)C(=O)N(c1ccccc1)C2=O)c1ccco1, the Activity [1] is reported as greater than 20%, the Activity [2] is reported as “Active” and the Activity [7] is reported as “Active”.
In the case of O=C(Nc1ccc(NC(=O)c2ccc(F)cc2)nc1)c1ccncc1, the Activity [1] is reported as greater than 20%, the Activity [2] is reported as “Active” and the Activity [3] is reported as “Active”. The Activity [5] was “Active”, the Kd [8] was 4.6 µM and the Kd [9] was greater than 30 µM. For the same molecule, the Kd [10] was greater than 50 µM, the Kd [11] was greater than 50 µM and the Activity [4] was “Non-Toxic”.
Molecule Nc1ccc(-c2nc3ccc(-c4nc5ccc(N)cc5[nH]4)cc3[nH]2)cc1 has an Activity [1] greater than 20%.
